ChEMBL document CHEMBL4689842, “EUbOPEN Chemogenomics Library wave 1” (2021)
Where “and” joins values, the source holds several entries; their conditions need not be identical. Equal entries are not always repeated.

Key:
Type in all cases: toxicity, cell-based
HEK-293T [1] = test: Multiplex assay against HEK293T; settings: human, 24 h, 10 µM, compound concentration 10 uM, replicate 2;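 for Population Tubulin-Different-Phenotype (%): share of the cells with healthy nuclei that show this phenotype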
In short: (§1)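 Live cells were stained at seeding with Hoechst33342, BioTracker Green Microtubule Cytoskeleton Dye, MitoTracker Red and Annexin V Alexa Fluor 680. Following compound addition, they were imaged on a CQ1 microscope at 37°C and 5% CO2 and gated by CellPathfinder machine learning into Hoechst high-intensity objects or normal cells, with normal cells split into healthy, pyknosed or fragmented nuclei and pyknosed cells into mitotic or apoptotic. Tubulin, mitochondrial-mass and membrane-permeability phenotypes are per cents of healthy-nucleus cells.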

U2OS [2] = test: Multiplex assay against U2OS; settings: human, 10 µM, compound concentration 10 uM; in short: as §1
HEK-293T [3] = test: Incucyte cell viability with HEK293T; settings: human, 10 µM, compound concentration 10 uM; note: filed as whole numbers so only -1 and 0 and 1 occur
Fibroblast = test: Incucyte cell viability with human fibroblast; settings: 10 µM, compound concentration 10 uM; note: filed as whole numbers so only -1 and 0 and 1 occur
U2OS [4] = test: Incucyte cell viability with U2OS; settings: human, 10 µM, compound concentration 10 uM; note: filed as whole numbers so only -1 and 0 and 1 occur
[5] = 0 h, replicate number 2, timepoint 0 hours
[6] = 24 h, replicate number 2, timepoint 24 hours
[7] = 6 h, replicate number 1, timepoint 6 hours
[8] = 12 h, replicate number 1, timepoint 12 hours
[9] = 12 h, replicate number 2, timepoint 12 hours
[10] = 18 h, replicate number 1, timepoint 18 hours
[11] = 18 h, replicate number 2, timepoint 18 hours
[12] = 24 h, replicate number 1, timepoint 24 hours

Cc1c(Oc2ccc(F)cc2)c(OC(C)C)nn1-c1ccc(C2CC2)cn1 [IPP/CNRS-A019]
Population Hoechst High Intensity Objects (%) (HEK-293T [1]): 2%
Population Membrane Permeable-Phenotype (%) (HEK-293T [1]): 2%
Population Mitotic Cells (%) (HEK-293T [1]): 90% and 93%
Population Normal (%) (HEK-293T [1]): 97%
Population Pyknosed Nuclei (%) (HEK-293T [1]): 2% and 1%
Population Tubulin-Different-Phenotype (%) (HEK-293T [1]): 20%
Total Cell Count (HEK-293T [1]): 2108 and 1925
Population Apoptotic (%) (U2OS [2]; 12 h, replicate 1): 23% and 20%
Population Fragmented Nuclei (%) (U2OS [2]; 12 h, replicate 1): 3%
Population Healthy Nuclei (%) (U2OS [2]; 12 h, replicate 1): 88%
Population Hoechst High Intensity Objects (%) (U2OS [2]; 12 h, replicate 1): 2% and 3%
Population Membrane Permeable-Phenotype (%) (U2OS [2]; 12 h, replicate 1): 12% and 11%
Population Mitochondria Different-Phenotype (%) (U2OS [2]; 12 h, replicate 1): 11% and 23%
Population Mitotic Cells (%) (U2OS [2]; 12 h, replicate 1): 76% and 80%
Population Normal (%) (U2OS [2]; 12 h, replicate 1): 97% and 96%
Population Pyknosed Nuclei (%) (U2OS [2]; 12 h, replicate 1): 7% and 6%
Population Tubulin-Different-Phenotype (%) (U2OS [2]; 12 h, replicate 1): 14% and 25%
Total Cell Count (U2OS [2]; 12 h, replicate 1): 250 and 141
Population Apoptotic (%) (U2OS [2]; 12 h, replicate 2): 50% and 33%
Population Fragmented Nuclei (%) (U2OS [2]; 12 h, replicate 2): 5% and 8%
Population Healthy Nuclei (%) (U2OS [2]; 12 h, replicate 2): 90% and 87%
Population Hoechst High Intensity Objects (%) (U2OS [2]; 12 h, replicate 2): 11% and 13%
Population Membrane Permeable-Phenotype (%) (U2OS [2]; 12 h, replicate 2): 15% and 7%
Population Mitochondria Different-Phenotype (%) (U2OS [2]; 12 h, replicate 2): 21% and 25%
Population Mitotic Cells (%) (U2OS [2]; 12 h, replicate 2): 50% and 66%
Population Normal (%) (U2OS [2]; 12 h, replicate 2): 88% and 86%
Population Pyknosed Nuclei (%) (U2OS [2]; 12 h, replicate 2): 4%
Population Tubulin-Different-Phenotype (%) (U2OS [2]; 12 h, replicate 2): 19% and 24%
Total Cell Count (U2OS [2]; 12 h, replicate 2): 152 and 113
Population Apoptotic (%) (U2OS [2]; 24 h, replicate 1): 42% and 34%
Population Fragmented Nuclei (%) (U2OS [2]; 24 h, replicate 1): 2% and 3%
Population Healthy Nuclei (%) (U2OS [2]; 24 h, replicate 1): 93% and 90%
Population Hoechst High Intensity Objects (%) (U2OS [2]; 24 h, replicate 1): 2% and 1%
Population Membrane Permeable-Phenotype (%) (U2OS [2]; 24 h, replicate 1): 8% and 7%
Population Mitochondria Different-Phenotype (%) (U2OS [2]; 24 h, replicate 1): 9%
Population Mitotic Cells (%) (U2OS [2]; 24 h, replicate 1): 57% and 65%
Population Normal (%) (U2OS [2]; 24 h, replicate 1): 97% and 98%
Population Pyknosed Nuclei (%) (U2OS [2]; 24 h, replicate 1): 5%
Population Tubulin-Different-Phenotype (%) (U2OS [2]; 24 h, replicate 1): 25% and 18%
Total Cell Count (U2OS [2]; 24 h, replicate 1): 149 and 352
Population Fragmented Nuclei (%) (U2OS [2]; 24 h, replicate 2): 8% and 7%
Population Healthy Nuclei (%) (U2OS [2]; 24 h, replicate 2): 87% and 85%
Population Hoechst High Intensity Objects (%) (U2OS [2]; 24 h, replicate 2): 4% and 5%
Population Membrane Permeable-Phenotype (%) (U2OS [2]; 24 h, replicate 2): 15% and 9%
Population Mitochondria Different-Phenotype (%) (U2OS [2]; 24 h, replicate 2): 24% and 37%
Population Normal (%) (U2OS [2]; 24 h, replicate 2): 95% and 94%
Population Pyknosed Nuclei (%) (U2OS [2]; 24 h, replicate 2): 4% and 6%
Population Tubulin-Different-Phenotype (%) (U2OS [2]; 24 h, replicate 2): 16% and 24%
Total Cell Count (U2OS [2]; 24 h, replicate 2): 184 and 121
Growth Rate (HEK-293T [3]; 0 h, replicate number 1, timepoint 0 hours): 0
Growth Rate (HEK-293T [3]; [5]): 1
Growth Rate (HEK-293T [3]; [6]): 1
Growth Rate (Fibroblast; [5]): 0
Growth Rate (Fibroblast; [7]): 0
Growth Rate (Fibroblast; [8]): 0
Growth Rate (Fibroblast; [9]): 1
Growth Rate (Fibroblast; [10]): 0
Growth Rate (Fibroblast; [11]): 1
Growth Rate (Fibroblast; [12]): 0
Growth Rate (Fibroblast; [6]): 1
Growth Rate (U2OS [4]; [5]): 0
Growth Rate (U2OS [4]; [7]): 1
Growth Rate (U2OS [4]; 6 h, replicate number 2, timepoint 6 hours): 0
Growth Rate (U2OS [4]; [8]): 1
Growth Rate (U2OS [4]; [9]): 0
Growth Rate (U2OS [4]; [10]): 1
Growth Rate (U2OS [4]; [11]): 0
Growth Rate (U2OS [4]; [12]): 1
Growth Rate (U2OS [4]; [6]): 0
